Compound activity as filed in PubChem.
KCNK9 inh = human KCNK9 channel inhibition. Q9NPC2. 310,000 tested, 1.2% active. HEK293 KCNK9, FluxOR thallium flux fluorescence; active compounds read low. B-score at 10 µM;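 active = ratio B-score over 3 SD below the library mean, with starting fluorescence within 5 SD of its mean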;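 also: negative B-score means less thallium flux so channel inhibition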
KCNQ1 act = potentiators or activators of human KCNQ1 potassium channel. P51787. CHO-K1 KCNQ1, thallium flux FluxOR fluorescence; active compounds read high. B-score at 10 µM. 310,000 tested, 0.35% active. AID 2648;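 active = fluorescence ratio B-score, a plate-corrected score, at least three library SD, with initial intensity B-score within 5 SD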
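System: Stable KCNQ1 CHO-K1 line | Incubation: 90 min dye loading and 20 min compound exposure, both at room temperature | Measure: Ratio B score | Medium: Assay buffer for compound exposure, DMSO matched across wells | Compound dosing: Single-concentration screen | Probe or stimulus: K+/Tl+ depolarizing stimulus | Measured by: Kinetic FluxOR fluorescence, 10 s baseline plus 110 s post-stimulus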
Kir21 block = blocks the mouse Kir2.1 inward-rectifier potassium channel | AID 1672 | HEK293-Kir2.1, FluxOR thallium flux fluorescence; active compounds read low | B-score at 10 µM | P35561 | 310,000 tested, 0.85% active;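 active = fluorescence ratio B-score at or below minus 3 SD of library scores, with starting-brightness B-score within 2 SD, cut at about -4.2 in these data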;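 also: channel flux triggered by added potassium and thallium sulfate stimulus; B-score of peak minus minimum fluorescence over baseline after thallium stimulus; more negative B-score means stronger Kir2.1 block with less thallium influx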
Target sequence (P35561 whole entry, looked up): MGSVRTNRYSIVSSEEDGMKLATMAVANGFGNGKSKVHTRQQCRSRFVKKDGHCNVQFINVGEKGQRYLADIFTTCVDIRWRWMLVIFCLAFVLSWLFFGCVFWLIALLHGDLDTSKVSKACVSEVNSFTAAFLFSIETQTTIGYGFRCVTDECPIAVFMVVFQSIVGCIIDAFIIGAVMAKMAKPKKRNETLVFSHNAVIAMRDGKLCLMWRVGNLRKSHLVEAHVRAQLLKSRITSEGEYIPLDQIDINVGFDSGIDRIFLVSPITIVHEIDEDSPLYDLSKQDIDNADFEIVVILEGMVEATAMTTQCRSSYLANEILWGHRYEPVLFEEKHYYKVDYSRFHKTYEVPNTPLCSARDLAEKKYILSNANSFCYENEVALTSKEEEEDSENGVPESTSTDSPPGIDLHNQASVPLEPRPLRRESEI
KCNQ1 inh = human KCNQ1 channel inhibition | P51787 | CHO-K1 KCNQ1, FluxOR thallium flux fluorescence; active compounds read high | 310,000 tested, 1.3% active | B-score at 10 µM;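 active = compounds whose thallium flux B-score, printed positive for inhibition, exceeds three library SD while starting fluorescence stays within three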;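 also: channel opened by potassium depolarization with thallium stimulus after 20 min compound exposure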
KCNK3 block = human KCNK3 channel inhibition, primary screen | 340,000 tested, 0.84% active | CHO-KCNK3 thallium flux, FluxOR fluorescence; active compounds read low | B-score at 10 µM | O14649;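 active = B-score under library mean minus 4 SD, starting fluorescence ratio at most library mean plus 5 SD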;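 also: more negative B-score means stronger inhibition of thallium flux through KCNK3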
hERG protect = hERG (human) protection from proarrhythmic block; Q12809; CHO-hERG, FluxOR thallium flux, dofetilide IC70 present; activation (rescue from dofetilide block), less the hit threshold, % at 10 µM; 310,000 tested, 0.51% active;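 active = activation above the mean of controls blocked by dofetilide plus 5 SD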;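 also: thallium influx through hERG after potassium depolarization seen as dye fluorescence rise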
KCNK9 block conf = confirmation of human KCNK9 potassium channel inhibitors; inhibition, % at 10 µM; HEK293 KCNK9 cells, FluxOR thallium flux fluorescence; AID 492992; 4,900 tested, 43% active; shares compounds with KCNK9 inh;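 active = thallium signal inhibited by more than 5 SD of the compound-free buffer control wells, on both duplicate plates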;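 also: 0% = assay buffer control wells without compound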
Kir21 sel = tests whether KCNK9 modulators also affect mouse Kir2.1; shares compounds with KCNK9 inh; Kir2.1 cells, FluxOR thallium flux fluorescence; inhibition, % at 10 µM; 4,900 tested, 4% active; AID 492993;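 active = thallium signal drop more than 5 SD beyond the mean of the no-compound control wells, seen in both duplicate plates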;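 also: signal is fluorescence rise after thallium addition divided by baseline fluorescence; plate controls were assay buffer only for no effect and full block by chlorpromazine control for full effect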
KCNK9 uninduced = non-induced cell nonspecific activity of KCNK9 modulators. shares compounds with KCNK9 inh. non-induced KCNK9-HEK293, FluxOR thallium flux. inhibition, % at 10 µM. 4,900 tested, 40% active. AID 492997;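 active = thallium signal drop beyond 5 SD of the untreated control mean, on both duplicate plates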;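 also: plate controls were buffer only IC0 wells for no effect and SID17386958 at its maximal inhibitory level for full effect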
The depositor's hits bear a star. Sampled rows, rich in hits. Any-hit rate of the full collection: about 3.7%.

`O=S(=O)(c1cccc(Br)c1)N1CCN(CCc2ccccc2)CC1` gave KCNK9 inh inactive, KCNQ1 act inactive, Kir21 block 0.38, KCNQ1 inh inactive, KCNK3 block inactive, hERG protect -12, KCNK9 block conf inactive, Kir21 sel inactive and KCNK9 uninduced inactive.
Screening CCS(=O)(=O)C1=NN2C(=N)/C(=C\c3ccc(OCCOc4cccc(OC)c4)c(OC)c3)C(=O)N=C2S1 returned KCNK9 inh inactive, KCNQ1 act inactive, Kir21 block 0, KCNQ1 inh inactive, KCNK3 block inactive, hERG protect -26, KCNK9 block conf inactive, Kir21 sel inactive and KCNK9 uninduced inactive.
For CCN(CC)S(=O)(=O)c1ccc(N(C)C)c(NC(=O)CSCc2c(C)noc2C)c1 the results were KCNK9 inh inactive, KCNQ1 act inactive, Kir21 block 0.01, KCNQ1 inh inactive, KCNK3 block inactive and hERG protect -14.
Screening CCn1c(SCC(=O)N2CCC(C)CC2)nnc1-c1ccco1 returned KCNK9 inh inactive, KCNQ1 act inactive, Kir21 block 0.51, KCNQ1 inh inactive, KCNK3 block inactive and hERG protect -3.
For COc1ccc2oc(C(=O)OCc3nnc(-c4ccccc4)o3)c(C)c2c1 the results were KCNK9 inh inactive, KCNQ1 act inactive, Kir21 block 1.7, KCNQ1 inh inactive, KCNK3 block inactive and hERG protect -6.
`COc1ccc2cc(C(=O)C3CCCN(Cc4cccc(C)n4)C3)ccc2c1` (stereo unspecified) gave KCNK9 inh inactive, KCNQ1 act inactive, Kir21 block -2.5, KCNQ1 inh inactive, KCNK3 block inactive and hERG protect -10.
`O=c1c(Cc2ccc(Cl)cc2)c(O)ccn1Cc1ccccc1` gave KCNK9 inh inactive, KCNQ1 act inactive, Kir21 block -0.71, KCNQ1 inh inactive, KCNK3 block inactive and hERG protect -7.
Cc1ccc(O)c(C(=O)c2cc(C(=O)NCCc3ccccc3)c(=O)n(CCc3ccccc3)c2)c1 was read as KCNK9 inh inactive, KCNQ1 act inactive, Kir21 block -0.15, KCNQ1 inh 6*, KCNK3 block inactive, hERG protect -23, KCNK9 block conf inactive, Kir21 sel inactive and KCNK9 uninduced inactive.
For O=C(OCc1ccc(Br)cc1)c1cccc(S(=O)(=O)N2CCCC2)c1 the results were KCNK9 inh -12*, KCNQ1 act inactive, Kir21 block -1.8, KCNQ1 inh inactive, KCNK3 block inactive, hERG protect -21, KCNK9 block conf inactive, Kir21 sel inactive and KCNK9 uninduced 34%*.
`COc1ccccc1NC(=O)c1ccc2[nH]c(C)c(C)c2c1` gave KCNK9 inh inactive, KCNQ1 act inactive, Kir21 block -0.66, KCNQ1 inh inactive, KCNK3 block inactive and hERG protect -2.
`CCCCN(CCCC)CCCN1CC(=O)N2[C@@H](Cc3c([nH]c4ccccc34)C2(C)C)C1=O` gave KCNK9 inh inactive, KCNQ1 act inactive, Kir21 block 0.1, KCNQ1 inh inactive, KCNK3 block inactive and hERG protect -6.
`CCc1cc(C(=O)N2CCCC(C(=O)c3ccc(Cl)cc3)C2)no1` (stereo unspecified) gave KCNK9 inh inactive, KCNQ1 act inactive, Kir21 block -4, KCNQ1 inh inactive, KCNK3 block inactive, hERG protect -8, KCNK9 block conf inactive, Kir21 sel inactive and KCNK9 uninduced inactive.
For Cc1ccc(NC(=O)CSCc2cc(=O)n3ccsc3n2)c(C)c1 the results were KCNK9 inh inactive, KCNQ1 act inactive, Kir21 block -0.77, KCNQ1 inh inactive, KCNK3 block inactive and hERG protect -5.
Screening O=C(O)CCCC(=O)N1CC(=O)Nc2ccccc21 returned KCNK9 inh inactive, KCNQ1 act inactive, Kir21 block 0.13, KCNQ1 inh inactive, KCNK3 block inactive and hERG protect 0.
For O=C(O)c1ccccc1C(=O)Nc1ccc(Oc2ccc3ccccc3c2)cc1 the results were KCNK9 inh inactive, KCNQ1 act inactive, Kir21 block -0.57, KCNQ1 inh inactive, KCNK3 block inactive, hERG protect -2, KCNK9 block conf inactive, Kir21 sel inactive and KCNK9 uninduced inactive.
`Clc1ccccc1OCCn1ccnc1` gave KCNK9 inh inactive, KCNQ1 act inactive, Kir21 block -1.4, KCNQ1 inh inactive, KCNK3 block inactive and hERG protect -13.
Cc1ccc(NC(=O)CN2C(=O)S/C(=C/c3ccc(-c4cc(C(=O)O)ccc4C)o3)C2=O)cc1C was read as KCNK9 inh inactive, KCNQ1 act inactive, Kir21 block -1.2, KCNQ1 inh inactive, KCNK3 block inactive and hERG protect -2.
`Cc1ccc(NC(=O)C2CCN(S(=O)(=O)c3c(C)noc3/C=C/c3ccco3)CC2)nc1` gave KCNK9 inh inactive, KCNQ1 act inactive, Kir21 block 3.8, KCNQ1 inh inactive, KCNK3 block inactive and hERG protect -5.
For Cc1ccc(C)c(N2CCN(C(=O)CCc3nc(-c4ccc(F)cc4)no3)CC2)c1 the results were KCNK3 block inactive.
`COc1cc(N2CCCC2)c(OC)cc1/C=C(/C#N)c1ccc(F)cc1` gave KCNK9 inh -12*, KCNQ1 act inactive, Kir21 block 1.5, KCNQ1 inh 7*, KCNK3 block inactive, hERG protect -15, KCNK9 block conf 50%*, Kir21 sel inactive and KCNK9 uninduced 66%*.
Screening Clc1cccc(Cl)c1CSc1cc2c(nn1)-c1ccccc1CC2 returned KCNK9 inh inactive, KCNQ1 act inactive, Kir21 block 0.43, KCNQ1 inh inactive, KCNK3 block inactive and hERG protect -21.
For COc1ccc(Cl)cc1C(=O)Nc1ccc(NC(C)=O)cc1 the results were KCNK9 inh inactive, KCNQ1 act inactive, Kir21 block 0.04, KCNQ1 inh inactive, KCNK3 block inactive and hERG protect -2.
